Data taken from ChEMBL document CHEMBL3868630, “Synthesis, anti-proliferative activity, SAR study, and preliminary in vivo toxicity study of substituted N,N'-bis(arylmethyl)benzimidazolium salts against a panel of non-small cell lung cancer cell lines” (Bioorg Med Chem, 2017).

What was measured:
[1] = Cytotoxicity against human NCI-H23 cells assessed as cell growth at 10 uM after 48 hrs by SRB assay relative to control; assay type: functional; conditions: NCI-H23, 48 h, read-out: Activity
[2] = Cytotoxicity against human NCI-H460 cells assessed as cell growth at 10 uM after 48 hrs by SRB assay relative to control; assay type: functional; conditions: NCI-H460, 48 h, read-out: Activity
[3] = Aqueous solubility of the compound; assay type: physicochemical
[4] = Cytotoxicity against human HCC827 cells assessed as decrease in cell viability after 72 hrs by MTT assay; assay type: functional, cell-based; conditions: HCC827, 72 h
Summary of the method: (§1)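 Cells kept in RPMI 1640 with 10% FBS at 37 °C, 5% CO2, passaged every 2-3 days; seeded at 5,000-7,000 cells/well and left 24 h. Compounds dissolved in 1% DMSO, diluted in fresh medium to 1, 4, 16 and 32 µM, added in sextuplicate; 72 h exposure. MTT added for 3-4 h, medium removed, DMSO added for 15 min at 37 °C, OD read at 540 nm.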

[5] = Cytotoxicity against human NCI-H226 cells assessed as cell growth at 10 uM after 48 hrs by SRB assay relative to control; assay type: functional; conditions: NCI-H226, 48 h, read-out: Activity
[6] = Cytotoxicity against human A549 cells assessed as decrease in cell viability after 72 hrs by MTT assay; assay type: functional, cell-based; conditions: A549, 72 h; summary of the method: as §1
[7] = Cytotoxicity against human NCI-H322M cells assessed as cell growth at 10 uM after 48 hrs by SRB assay relative to control; assay type: functional; conditions: read-out: Activity
[8] = Cytotoxicity against human NCI-H460 cells assessed as decrease in cell viability after 72 hrs by MTT assay; assay type: functional, cell-based; conditions: NCI-H460, 72 h; summary of the method: as §1
[9] = Cytotoxicity against human A549 cells assessed as cell growth at 10 uM after 48 hrs by SRB assay relative to control; assay type: functional; conditions: A549, 48 h, read-out: Activity
[10] = Cytotoxicity against human NCI-H522 cells assessed as cell growth at 10 uM after 48 hrs by SRB assay relative to control; assay type: functional; conditions: NCI-H522, 48 h, read-out: Activity
[11] = Cytotoxicity against human EKVX cells assessed as cell growth at 10 uM after 48 hrs by SRB assay relative to control; assay type: functional; conditions: read-out: Activity
[12] = Cytotoxicity against human NCI-H1975 cells assessed as decrease in cell viability after 72 hrs by MTT assay; assay type: functional, cell-based; conditions: NCI-H1975, 72 h; summary of the method: as §1
[13] = Cytotoxicity against human HOP62 cells assessed as cell growth at 10 uM after 48 hrs by SRB assay relative to control; assay type: functional; conditions: HOP-62, 48 h, read-out: Activity
[14] = Cytotoxicity against human HOP92 cells assessed as cell growth at 10 uM after 48 hrs by SRB assay relative to control; assay type: functional; conditions: HOP-92, 48 h, read-out: Activity

COC(=O)CCc1n(Cc2ccc3ccccc3c2)c2ccccc2[n+]1Cc1ccc2ccccc2c1.[Br-]
growth at 10 µM [1]: -7.39%
growth at 10 µM [2]: 6.29%
solubility [3]: < 500 µg/mL
IC50 [4]: 4 µM
growth at 10 µM [5]: 17.7%
IC50 [6]: 8 µM
growth at 10 µM [7]: 36.6%
IC50 [8]: 4 µM
growth at 10 µM [9]: 38.3%
growth at 10 µM [10]: -29.4%
growth at 10 µM [11]: 42.1%
IC50 [12]: 2 µM
growth at 10 µM [13]: 19%
growth at 10 µM [14]: -34.4%

CCc1n(Cc2ccc3ccccc3c2)c2ccccc2[n+]1Cc1ccc2ccccc2c1.[Br-]
growth at 10 µM [1]: 28.8%
growth at 10 µM [2]: 53.6%
solubility [3]: < 500 µg/mL
IC50 [4]: 4 µM
growth at 10 µM [5]: 64.9%
IC50 [6]: 3 µM
growth at 10 µM [7]: 90.7%
IC50 [8]: 3 µM
growth at 10 µM [9]: 74.2%
growth at 10 µM [10]: 12.1%
growth at 10 µM [11]: 76.7%
IC50 [12]: < 1 µM
growth at 10 µM [13]: 81.3%
growth at 10 µM [14]: 21.9%

COCCOCCOCc1n(Cc2ccc3ccccc3n2)c2ccccc2[n+]1Cc1ccc2ccccc2n1.[Cl-]
growth at 10 µM [1]: 12.8%
growth at 10 µM [2]: 16.5%
solubility [3]: 42200 µg/mL
IC50 [4]: 4 µM
growth at 10 µM [5]: 37.9%
IC50 [6]: 9 µM
growth at 10 µM [7]: 47.4%
IC50 [8]: 4 µM
growth at 10 µM [9]: 39.4%
growth at 10 µM [10]: -1.7%
growth at 10 µM [11]: 71.6%
IC50 [12]: < 1 µM
growth at 10 µM [13]: 20.8%
growth at 10 µM [14]: -22.1%

OCCCc1n(Cc2ccc3ccccc3n2)c2ccccc2[n+]1Cc1ccc2ccccc2n1.[Cl-]
growth at 10 µM [1]: 75%
growth at 10 µM [2]: 91.8%
solubility [3]: < 500 µg/mL
IC50 [4]: 17 µM
growth at 10 µM [5]: 79.8%
IC50 [6]: 25 µM
growth at 10 µM [7]: 91.7%
IC50 [8]: 11 µM
growth at 10 µM [9]: 93.2%
growth at 10 µM [10]: 60%
growth at 10 µM [11]: 97.8%
IC50 [12]: 7 µM
growth at 10 µM [13]: 87.5%
growth at 10 µM [14]: 47.9%

COCCc1n(Cc2ccc3ccccc3c2)c2ccccc2[n+]1Cc1ccc2ccccc2c1.[Br-]
growth at 10 µM [1]: -24.3%
growth at 10 µM [2]: -65.3%
solubility [3]: < 500 µg/mL
IC50 [4]: 3 µM
growth at 10 µM [5]: -7.12%
IC50 [6]: 3 µM
growth at 10 µM [7]: 5.25%
IC50 [8]: 3 µM
growth at 10 µM [9]: 4.72%
growth at 10 µM [10]: -54.4%
growth at 10 µM [11]: 4.7%
IC50 [12]: 2 µM
growth at 10 µM [13]: -19.1%
growth at 10 µM [14]: -53.1%

COC(=O)c1ccc2c(c1)n(Cc1ccc3ccccc3c1)c[n+]2Cc1ccc2ccccc2c1.[Br-]
growth at 10 µM [1]: 34.6%
growth at 10 µM [2]: 28.6%
solubility [3]: < 500 µg/mL
IC50 [4]: 12 µM
growth at 10 µM [5]: 61.3%
IC50 [6]: 16 µM
growth at 10 µM [7]: 57.2%
IC50 [8]: 9 µM
growth at 10 µM [9]: 75%
growth at 10 µM [10]: 26.3%
growth at 10 µM [11]: 71%
IC50 [12]: 7 µM
growth at 10 µM [13]: 63.8%
growth at 10 µM [14]: -10.7%

COC(=O)c1cc2c(cc1C(=O)OC)[n+](Cc1ccc3ccccc3c1)cn2Cc1ccc2ccccc2c1.[Br-]
growth at 10 µM [1]: 93.2%
growth at 10 µM [2]: 94.5%
solubility [3]: < 500 µg/mL
IC50 [4]: 20 µM
growth at 10 µM [5]: 77.7%
IC50 [6]: 23 µM
growth at 10 µM [7]: 90.6%
IC50 [8]: 26 µM
growth at 10 µM [9]: 92.2%
growth at 10 µM [10]: 77.3%
growth at 10 µM [11]: 94.3%
IC50 [12]: 15 µM
growth at 10 µM [13]: 78.8%
growth at 10 µM [14]: 84.7%
